Experimental data: ChEMBL document CHEMBL3856248, “2-Benzylidene-1-indanone derivatives as inhibitors of monoamine oxidase” (Bioorg Med Chem Lett, 2016)
pIC50: −log10 of the molar value.

What was measured:
Homo sapiens = species on record: Homo sapiens; assay: Selectivity index, ratio of IC50 for recombinant human MAO-A to IC50 for recombinant human MAO-B
Method in brief: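 Ratio of IC50 for MAO-A to IC50 for MAO-B. Both are from the kynuramine fluorescence assay with recombinant human enzymes (37 °C, 20 min, endpoint 4-hydroxyquinoline).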

[1] = molecular target: T1, Amine oxidase [flavin-containing] A (Homo sapiens, UniProt P21397); assay: Inhibition of recombinant human MAO-A using kynuramine as substrate after 20 mins by fluorescence spectrophotometric analysis
T1 sequence (P21397 whole entry): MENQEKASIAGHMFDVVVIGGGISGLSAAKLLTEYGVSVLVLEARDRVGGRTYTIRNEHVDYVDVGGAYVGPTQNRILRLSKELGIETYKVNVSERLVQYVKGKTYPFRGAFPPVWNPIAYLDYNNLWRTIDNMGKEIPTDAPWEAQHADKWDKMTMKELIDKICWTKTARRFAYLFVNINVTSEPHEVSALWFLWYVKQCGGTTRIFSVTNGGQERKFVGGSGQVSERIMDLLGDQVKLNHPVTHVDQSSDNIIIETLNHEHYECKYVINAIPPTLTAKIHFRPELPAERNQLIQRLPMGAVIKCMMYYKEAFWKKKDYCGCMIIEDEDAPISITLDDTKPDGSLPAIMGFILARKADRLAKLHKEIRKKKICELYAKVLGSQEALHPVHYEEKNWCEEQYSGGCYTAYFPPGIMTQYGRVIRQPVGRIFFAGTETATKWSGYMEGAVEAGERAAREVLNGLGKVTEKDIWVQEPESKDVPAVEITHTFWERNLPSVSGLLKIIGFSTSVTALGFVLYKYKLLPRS
Method in brief: (§1)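 Recombinant human enzyme incubated with kynuramine and test inhibitor at 37 °C for 20 min; stopped with 2 N NaOH. The 4-hydroxyquinoline product is read at endpoint by fluorescence in alkaline medium. Inhibitor-free controls run each time.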

[2] = molecular target: T2, Amine oxidase [flavin-containing] B (Homo sapiens, UniProt P27338); assay: Inhibition of recombinant human MAO-B using kynuramine as substrate after 20 mins by fluorescence spectrophotometric analysis; method in brief: as §1
T2 sequence (P27338 whole entry): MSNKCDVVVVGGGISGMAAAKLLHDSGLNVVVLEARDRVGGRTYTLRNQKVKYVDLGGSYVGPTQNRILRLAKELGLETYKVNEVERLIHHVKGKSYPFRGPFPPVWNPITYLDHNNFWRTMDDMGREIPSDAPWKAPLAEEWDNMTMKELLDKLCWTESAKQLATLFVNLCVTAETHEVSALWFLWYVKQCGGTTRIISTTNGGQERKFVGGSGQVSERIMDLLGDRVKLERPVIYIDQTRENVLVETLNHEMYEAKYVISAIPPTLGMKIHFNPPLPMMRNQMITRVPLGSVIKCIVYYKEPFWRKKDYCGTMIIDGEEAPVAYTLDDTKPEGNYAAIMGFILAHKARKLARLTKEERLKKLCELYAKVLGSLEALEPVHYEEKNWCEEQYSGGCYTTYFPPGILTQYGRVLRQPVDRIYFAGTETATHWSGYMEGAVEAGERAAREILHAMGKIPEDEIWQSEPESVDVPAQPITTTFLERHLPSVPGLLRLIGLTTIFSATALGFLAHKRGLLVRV

[3] = molecular target: T3, Amine oxidase [flavin-containing] A (Rattus norvegicus, UniProt P21396); assay: Inhibition of Wistar rat liver mitochondrial MAO-A using […] as substrate after 1 hr by spectrophotometric analysis
T3 sequence (P21396 whole entry): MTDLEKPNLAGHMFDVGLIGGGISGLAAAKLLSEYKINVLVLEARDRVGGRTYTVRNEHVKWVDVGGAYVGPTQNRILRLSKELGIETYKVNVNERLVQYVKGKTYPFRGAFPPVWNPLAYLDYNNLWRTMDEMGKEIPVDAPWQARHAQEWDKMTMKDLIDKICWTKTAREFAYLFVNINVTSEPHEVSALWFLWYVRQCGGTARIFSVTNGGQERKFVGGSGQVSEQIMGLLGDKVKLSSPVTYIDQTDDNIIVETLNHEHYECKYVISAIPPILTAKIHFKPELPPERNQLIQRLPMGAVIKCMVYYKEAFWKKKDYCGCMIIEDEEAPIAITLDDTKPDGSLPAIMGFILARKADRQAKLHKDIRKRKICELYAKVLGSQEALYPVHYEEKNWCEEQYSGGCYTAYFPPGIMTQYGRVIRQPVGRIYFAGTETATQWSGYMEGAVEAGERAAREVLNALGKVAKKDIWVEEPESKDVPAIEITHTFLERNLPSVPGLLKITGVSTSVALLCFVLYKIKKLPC

[4] = molecular target: T4, Amine oxidase [flavin-containing] B (Rattus norvegicus, UniProt P19643); assay: Inhibition of Sprague-Dawley rat brain mitochondrial MAO-B using DMAPEA as substrate by HPLC analysis
T4 sequence (P19643 whole entry): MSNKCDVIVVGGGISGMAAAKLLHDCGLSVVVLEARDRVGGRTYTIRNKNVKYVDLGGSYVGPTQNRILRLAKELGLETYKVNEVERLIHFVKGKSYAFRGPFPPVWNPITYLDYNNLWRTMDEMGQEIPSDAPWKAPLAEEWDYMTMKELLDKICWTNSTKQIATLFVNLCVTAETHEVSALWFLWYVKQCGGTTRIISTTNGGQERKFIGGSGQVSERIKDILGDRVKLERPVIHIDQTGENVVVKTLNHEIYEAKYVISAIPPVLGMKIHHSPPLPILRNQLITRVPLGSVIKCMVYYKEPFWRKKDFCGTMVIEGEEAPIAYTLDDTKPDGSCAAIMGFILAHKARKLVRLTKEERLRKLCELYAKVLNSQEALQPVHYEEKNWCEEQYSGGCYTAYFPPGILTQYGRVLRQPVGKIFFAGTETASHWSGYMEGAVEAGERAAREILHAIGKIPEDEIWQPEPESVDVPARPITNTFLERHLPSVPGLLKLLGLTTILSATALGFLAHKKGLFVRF

[5] = molecular target: T1, Amine oxidase [flavin-containing] A; assay: Reversible inhibition of recombinant human MAO-A assessed as residual activity pre-incubated at 4 times IC50 for 15 mins followed by dialysis for 24 hrs and subsequent kynuramine addition measured after 20 mins by fluorescence spectrophotometric analysis relative to untreated control
[6] = molecular target: T1, Amine oxidase [flavin-containing] A; assay: Reversible inhibition of recombinant human MAO-A assessed as residual activity pre-incubated at 4 times IC50 for 15 mins followed by kynuramine addition measured after 20 mins by fluorescence spectrophotometric analysis relative to untreated control
Method in brief: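 Undialysed comparison: MAO-A is pre-incubated 15 min with inhibitor at 4 × IC50 without dialysis. Residual activity is measured after kynuramine addition as in the IC50 assay (37 °C, 20 min, 2 N NaOH stop, fluorescence of 4-hydroxyquinoline). It is expressed relative to the inhibitor-free control.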

[7] = molecular target: T1, Amine oxidase [flavin-containing] A; assay: Irreversible inhibition of recombinant human MAO-A assessed as residual activity pre-incubated at 4 times IC50 for 15 mins followed by dialysis for 24 hrs and subsequent kynuramine addition measured after 20 mins by fluorescence spectrophotometric analysis relative to untreated control

Ratio IC50 (Homo sapiens)	pIC50 [1]	pIC50 [2]	pIC50 [3]	pIC50 [4]	Activity [5] [%]	Activity [6] [%]	Compound	Activity [7] [%]
0.6	5.78	5.56	–	–	–	–	O=C1/C(=C/c2ccc(O)cc2)Cc2cc(O)ccc21	–
4.5	6.02	6.67	–	–	–	–	CC(C)c1ccc(/C=C2\Cc3cc(O)ccc3C2=O)cc1	–
3.4	6.35	6.89	–	–	–	–	N#Cc1cccc(/C=C2\Cc3cc(O)ccc3C2=O)c1	–
14	6.17	7.33	–	–	–	–	O=C1/C(=C/c2ccc(F)cc2)Cc2cc(O)ccc21	–
49	5.82	7.51	–	–	–	–	CN(C)c1ccc(/C=C2\Cc3ccccc3C2=O)cc1	–
5.2	6.80	7.52	–	–	–	–	O=C1/C(=C/c2cccc(Cl)c2)Cc2cc(O)ccc21	–
17	6.07	7.28	–	–	–	–	Cc1cccc(/C=C2\Cc3cc(O)ccc3C2=O)c1	–
5.2	5.71	6.42	–	–	–	–	O=C1/C(=C/c2ccccc2)Cc2cc(O)ccc21	–
6.6	5.68	6.50	–	–	–	–	N#Cc1ccc(/C=C2\Cc3cc(O)ccc3C2=O)cc1	–
–	–	–	4.76	–	–	–	O=C(/C=C/c1ccc(O)cc1)c1ccc(O)cc1O [ISOLIQUIRITIGENIN]	–
–	–	–	–	4.94	–	–	COc1ccc2c(c1)C(=O)/C(=C/c1ccccc1OC)O2	–
1.2	5.92	6.02	–	–	–	–	O=C1/C(=C/c2cccc(O)c2)Cc2cc(O)ccc21	–
57	6.13	7.89	–	–	–	–	O=C1/C(=C/c2ccc(Cl)cc2)Cc2cc(O)ccc21	–
619	5.49	8.28	–	–	–	–	Cc1ccc(/C=C2\Cc3cc(O)ccc3C2=O)cc1	–
5.5	6.34	7.08	–	–	–	–	O=C1/C(=C/c2cccc(F)c2)Cc2cc(O)ccc21	–
> 10900	–	8.04	–	–	–	–	COc1ccc2c(c1)C/C(=C\c1ccccc1)C2=O	–
10	6.88	7.89	–	–	99	50	O=C1/C(=C/c2cccc(Br)c2)Cc2cc(O)ccc21	–
–	–	–	–	–	–	–	C#CCN(C)Cc1ccccc1 [PARGYLINE]	1.7
0.2	6.36	5.62	–	–	–	–	O=C1/C(=C/c2ccccc2)Cc2ccc(O)cc21	–
2.5	5.92	6.33	–	–	–	–	COc1cccc(/C=C2\Cc3cc(O)ccc3C2=O)c1	–
192	4.94	7.22	–	–	–	–	COc1ccc2c(c1)C/C(=C\c1ccc(N(C)C)cc1)C2=O	–
2.2	5.76	6.11	–	–	–	–	CN(C)c1ccc(/C=C2\Cc3cc(O)ccc3C2=O)cc1	–
198	5.98	8.28	–	–	–	–	O=C1/C(=C/c2ccc(Br)cc2)Cc2cc(O)ccc21	–
17	6.63	7.85	–	–	–	–	O=C1/C(=C/c2ccc(Cl)c(Cl)c2)Cc2cc(O)ccc21	–
2.1	5.27	5.59	–	–	–	–	O=C1/C(=C/c2ccccc2)Cc2ccccc21	–
